From ChEMBL document CHEMBL1123406, “Synthesis and evaluation of 2,3-dihydrobenzofuran analogues of the hallucinogen 1-(2,5-dimethoxy-4-methylphenyl)-2-aminopropane: drug discrimination studies in rats” (1986) come the findings set out here.

The species named for test [1] is Rattus norvegicus. In words: Compound was evaluated for the drug discrimination assay and the ED50 (potency) was determined. The class given is functional. A digest of the protocol: (§1)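 Male Sprague–Dawley rats (200-240 g, housed singly) trained in a two-lever operant task to discriminate ip saline from LSD tartrate 0.08 mg/kg. Reinforcement was 45 mg food pellets on an FR50 schedule, with 15-min daily training sessions. Test drugs were given 30 min before testing. A test ended at 50 responses on either lever or at 5 min; rats not completing 50 presses were scored disrupted and excluded.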

In test [2] the test system is Rattus norvegicus. Briefly: Percentage responding on LSD lever at dose 16.0 mg/kg. Type of test: functional. A digest of the protocol:
as §1

The subject of test [3] is Rattus norvegicus. In words: Percentage responding on LSD lever at dose 8.0 mg/kg. The class given is functional. A digest of the protocol: as §1
Test [4] relates to Rattus norvegicus. In words: Percentage responding on LSD lever at dose 2.0 mg/kg. The class given is functional. The procedure, abridged: as §1
The subject of test [5] is Rattus norvegicus. In words: Percentage responding on LSD lever at dose 0.5 mg/kg. The class given is functional. A digest of the protocol: as §1
The subject of test [6] is Rattus norvegicus. In words: Percentage responding on LSD lever at dose 4.0 mg/kg. Type of test: functional. A digest of the protocol: as §1
Test [7] concerns Rattus norvegicus. In words: Percentage responding on LSD lever at dose 3.0 mg/kg. Type of test: functional. The procedure, abridged: as §1
In test [8] the test system is Rattus norvegicus. In words: Number of rats responding on LSD lever/number of rats treated at dose 4.0 mg/kg; 8/8. The class given is functional, organism-based. On the set-up: dose 4 mg/kg. A digest of the protocol:
as §1

Test [9] has as its system Rattus norvegicus. In words: Percentage responding on LSD lever at dose 1.0 mg/kg. Type of test: functional. A digest of the protocol: as §1
For test [10], the system named is Rattus norvegicus. Briefly: Number of rats responding on LSD lever/number of rats treated at dose 2.0 mg/kg; 6/8. The class given is functional, organism-based. On the set-up: dose 2 mg/kg. The procedure, abridged: as §1
Test [11] concerns Rattus norvegicus. In words: Number of rats responding on LSD lever/number of rats treated at dose 3.0 mg/kg; 8/10. Type of test: functional, organism-based. On the set-up: dose 3 mg/kg. A digest of the protocol:
as §1

Test [12] concerns Rattus norvegicus. Briefly: Number of rats responding on LSD lever/number of rats treated at dose 1.0 mg/kg; 4/8. Type of test: functional, organism-based. On the set-up: dose 1 mg/kg. A digest of the protocol: as §1
For test [13], the system named is Rattus norvegicus. In words: Number of rats responding on LSD lever/number of rats treated at dose 0.5 mg/kg; 1/8. Further details: dose 0.5 mg/kg. The class given is functional, organism-based. A digest of the protocol:
as §1

The subject of test [14] is Rattus norvegicus. Briefly: Number of rats responding on LSD lever/number of rats treated at dose 0.25 mg/kg; 1/8. On the set-up: dose 0.25 mg/kg. The class given is functional, organism-based. A digest of the protocol: as §1
Test [15] relates to Rattus norvegicus. In words: Percentage responding on LSD lever at dose 0.25 mg/kg. Type of test: functional. A digest of the protocol:
as §1

For test [16], the system named is Rattus norvegicus. In words: Number of rats responding on LSD lever/number of rats treated at dose 10.0 mg/kg; 10/12. Type of test: functional, organism-based. On the set-up: dose 10 mg/kg. A digest of the protocol:
as §1

Test [17] has as its system Rattus norvegicus. In words: Number of rats responding on LSD lever/number of rats treated at dose 4.0 mg/kg; 5/8. Type of test: functional, organism-based. Further details: dose 4 mg/kg. A digest of the protocol: as §1
The test system of test [18] is Rattus norvegicus. Briefly: Number of rats responding on LSD lever/number of rats treated at dose 1.0 mg/kg; 1/8. Type of test: functional, organism-based. On the set-up: dose 1 mg/kg. The procedure, abridged: as §1
Test [19] has as its system Rattus norvegicus. Briefly: Number of rats responding on LSD lever/number of rats treated at dose 8.0 mg/kg; 6/8. Type of test: functional, organism-based. On the set-up: dose 8 mg/kg. A digest of the protocol:
as §1

Test [20] has as its system Rattus norvegicus. In words: Percentage responding on LSD lever at dose 10.0 mg/kg. The class given is functional. The procedure, abridged:
as §1

The structures appear in SMILES notation. Activity calls are given as the source filed them. The rule behind the calls is not given here.

What is called ED50 is the dose at which the effect has come halfway, by size or by number of responders. A high value points to a need for a large dose. Consider `COc1cc2c(cc1CC(C)N)OC(C)C2` (stereo not drawn), for which, in the test filed under Rattus norvegicus [1], the ED50 worked out at 5.5 mg/kg. The Responding is 88% in the test on Rattus norvegicus [2]; 63% with Rattus norvegicus [3]; 0% in the test with Rattus norvegicus [4]; 0% in the test on Rattus norvegicus [5]; 38% in the test with Rattus norvegicus [6].

As to `COc1cc2c(cc1CC(C)N)OCO2` (stereo not drawn), the Responding in the test with Rattus norvegicus [7] turned out to be 80%; with Rattus norvegicus [9], 50%; with Rattus norvegicus [4], 75%; in the test on Rattus norvegicus [5], 13%; in the test with Rattus norvegicus [6] it was 100%. This compound also registered a 50% effective dose (ED50) in the test filed under Rattus norvegicus [1] of 1.71 mg/kg. Moreover, the result in the test with Rattus norvegicus [8] and in the test with Rattus norvegicus [11] was Active. Also, the Activity result in the test on Rattus norvegicus [10] and with Rattus norvegicus [12] was “Weak activity” throughout. Besides, the result with Rattus norvegicus [13] was inactive.

On to `COc1cc2c(cc1CC(C)N)OCC2` (stereo not drawn), for which, in the test listed under Rattus norvegicus [1], the median effective dose (ED50) came to 2.12 mg/kg. The result in the test on Rattus norvegicus [14] and with Rattus norvegicus [18] was inactive. For the same compound, the Responding turned out to be 13% in the test with Rattus norvegicus [15]; 13% in the test with Rattus norvegicus [9]; 75% in the test on Rattus norvegicus [3]; 83% in the test on Rattus norvegicus [20]; 63% with Rattus norvegicus [6]. In addition, in the test with Rattus norvegicus [16], the outcome was Active. Also, the Activity entry in the test with Rattus norvegicus [17] and with Rattus norvegicus [19] was “Weak activity” each time.
